# Measurements: ChEMBL document CHEMBL1153848, “Design and synthesis of azolopyrimidoquinolines, pyrimidoquinazolines as anti-oxidant, anti-inflammatory and analgesic activities” (2009)
# Active and inactive are the calls of the source.
# What was measured:
# [1] = system: Rattus norvegicus; assay: Antiinflammatory activity in Sprague-Dawley rat assessed as protection against carrageenan-induced hind paw edema at 20 mg/kg, po administered 1 hr before carrageenan challenge measured after 1 hr; type: functional
# Outline: (§1)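 Adult female albino rats (150–180 g), fasted 18 h, six per group. Aqueous suspension in distilled water given orally at 20 mg/kg 1 h before subplantar injection of 0.1 mL 1% w/v carrageenan into the left hind paw. Vehicle controls got 0.5 mL water; diclofenac sodium 20 mg/kg po was the reference. Paw volume was measured by mercury plethysmometer before injection and hourly for 4 h. Inhibition = (Ec−Et)/Ec, with edema = (Vt−V0)/V0.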
# [2] = system: Rattus norvegicus; assay: Antiinflammatory activity in Sprague-Dawley rat assessed as protection against carrageenan-induced hind paw edema at 20 mg/kg, po administered 1 hr before carrageenan challenge measured after 3 hrs; type: functional; outline: as §1
# [3] = system: Brain; assay: Antioxidant activity in Sprague-Dawley rat brain assessed as inhibition of lipid peroxidation; type: functional, tissue-based
# [4] = system: Rattus norvegicus; assay: Antiinflammatory activity in Sprague-Dawley rat assessed as protection against carrageenan-induced hind paw edema at 20 mg/kg, po administered 1 hr before carrageenan challenge measured after 2 hrs; type: functional; outline: as §1
# [5] = Antioxidant activity assessed as ABTS radical scavenging activity at 2 mM; type: functional
# Outline: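 ABTS radical scavenging, read as the fall in colour absorbance after MeOH/phosphate buffer (1:1) is added. % inhibition = (A_control − A_test)/A_control × 100. The negative control uses MeOH/phosphate buffer (1:1) in place of compound, the blank omits ABTS, and ascorbic acid is the positive control.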
# [6] = system: Mus musculus; assay: Central analgesic activity in Swiss albino mouse assessed as thermal stimuli reaction time at 20 mg/kg, po after 90 mins by hot plate method; type: functional
# Outline: (§2)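 Swiss mice of both sexes (25–30 g), six per group, on a hot plate held at 53 ± 0.5 °C. Latency was timed to hind-paw licking or jumping, with a 60 s cut-off. It was measured before dosing, then at 15, 30, 60 and 90 min after an oral aqueous suspension at 20 mg/kg. Controls were untreated; oral diclofenac sodium 20 mg/kg was the reference.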
# [7] = system: Mus musculus; assay: Peripheral analgesic activity in Swiss albino mouse assessed as protection against acetic acid-induced writhing response at 20 mg/kg, po administered 30 mins before acetic acid challenge measured after 2 hrs relative to control; type: functional
# [8] = system: Mus musculus; assay: Peripheral analgesic activity in Swiss albino mouse assessed as protection against acetic acid-induced writhing response at 20 mg/kg, po administered 30 mins before acetic acid challenge measured after 30 mins relative to control; type: functional
# [9] = Antioxidant activity in Sprague-Dawley rat erythrocytes assessed as peroxyl radical-induced hemolysis after 1 hr; type: functional, Erythrocyte
# [10] = system: Kidney; assay: Antioxidant activity in Sprague-Dawley rat kidney assessed as inhibition of lipid peroxidation; type: functional, tissue-based
# [11] = system: Mus musculus; assay: Central analgesic activity in Swiss albino mouse assessed as thermal stimuli reaction time at 20 mg/kg, po after 30 mins by hot plate method; type: functional; outline: as §2
# [12] = system: Mus musculus; assay: Peripheral analgesic activity in Swiss albino mouse assessed as protection against acetic acid-induced writhing response at 20 mg/kg, po administered 30 mins before acetic acid challenge measured after 1 hr relative to control; type: functional
# [13] = system: Mus musculus; assay: Peripheral analgesic activity in Swiss albino mouse assessed as protection against acetic acid-induced writhing response at 20 mg/kg, po administered 30 mins before acetic acid challenge measured after 3 hrs relative to control; type: functional
# [14] = system: Mus musculus; assay: Central analgesic activity in Swiss albino mouse assessed as thermal stimuli reaction time at 20 mg/kg, po after 60 mins by hot plate method; type: functional; outline: as §2
Compound,Activity [1],Activity [2],Activity [3],Activity [4],inhibition [5],Activity [6],Activity [7],Activity [8],Activity [9],Activity [10],Activity [11],Activity [12],Activity [13],Activity [14]
O=c1c2c(-c3ccc(Cl)cc3)c3c(nc2nc2sc4c(n12)ONC4c1ccccc1)/C(=C\c1ccc(Cl)cc1)CCC3 (configuration not stated),49.6%,34.8%,Active,57.1%,33.3%,12.68 min,59.3%,46.7%,9.39%,Active,7.08 min,53%,36.5%,9.52 min
CSC1=Nc2nc3c(c(-c4ccc(Cl)cc4)c2C(N2CCNCC2)N1)CCC/C3=C/c1ccc(Cl)cc1 (configuration not stated),43.1%,42%,Active,52%,–,11.5 min,49.4%,49.5%,–,Active,7.93 min,50%,30.5%,10.15 min
CC(=O)c1sc2nc3nc4c(c(-c5ccc(Cl)cc5)c3c(=O)n2c1C)CCC/C4=C/c1ccc(Cl)cc1,46.7%,39.2%,Active,44.2%,40.7%,12 min,53.1%,43.5%,6.06%,Active,7.54 min,49%,38.4%,8.61 min
Nc1ccc(/C=C2/CCCc3c2nc2nc4s/c(=C\c5cccs5)c(=O)n4c(=O)c2c3-c2ccc(N)cc2)cc1,–,–,Active,–,25.9%,–,–,–,6.36%,Active,–,–,–,–
COc1ccc(/C=C/C(=O)c2sc3nc4nc5c(c(-c6ccc(Cl)cc6)c4c(=O)n3c2C)CCC/C5=C/c2ccc(Cl)cc2)cc1,–,–,Active,–,22.2%,–,–,–,5.9%,Active,–,–,–,–
CCSc1nc2nc3c(c(-c4ccc(Cl)cc4)c2c(=O)n1CC)CCC/C3=C/c1ccc(Cl)cc1,–,–,Active,–,35.2%,–,–,–,30.75%,Active,–,–,–,–
CCSc1nc2nc3c(c(-c4ccc(Cl)cc4)c2c(=O)[nH]1)CCC/C3=C/c1ccc(Cl)cc1,–,–,Active,–,37%,–,–,–,5.6%,Active,–,–,–,–
O=C([O-])Cc1ccccc1Nc1c(Cl)cccc1Cl.[Na+] [DICLOFENAC SODIUM],52.4%,42%,–,60.3%,–,13.2 min,62%,46%,–,–,10 min,55.2%,39%,11.4 min
CC(=O)C(Sc1nc2nc3c(c(-c4ccc(Cl)cc4)c2c(=O)[nH]1)CCC/C3=C/c1ccc(Cl)cc1)C(C)=O,46.3%,38.6%,Active,48.6%,42.6%,10.4 min,56.6%,46%,7.87%,Active,8.68 min,54%,37.3%,9.8 min
COc1ccc(/C=c2\sc3nc4nc5c(c(-c6ccc(Cl)cc6)c4c(=O)n3c2=O)CCC/C5=C/c2ccc(Cl)cc2)cc1,–,–,Active,–,33.3%,–,–,–,4.54%,Active,–,–,–,–
CCSc1nc2nc3c(c(-c4ccc(Cl)cc4)c2c(=O)n1C)CCC/C3=C/c1ccc(Cl)cc1,–,–,Active,–,31.5%,–,–,–,5.3%,Active,–,–,–,–
C/C(=N/O)c1sc2nc3nc4c(c(-c5ccc(Cl)cc5)c3c(=O)n2c1C)CCC/C4=C/c1ccc(Cl)cc1,–,–,Active,–,48.1%,–,–,–,7.22%,Active,–,–,–,–
